PubChem BioAssay AID1624 (Sanford-Burnham Center for Chemical Genomics, 2009)

Tested on: PPC-1 cells, TRAIL potentiation, ATPlite luminescence, 24 h
Assay: synergy with TRAIL in cancer cell cytotoxicity – PPC-1 cells, ATPlite luminescence, confirmation (AID 1624)
Conditions: stronger effect = higher value
Method in brief: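 Schedule: 4 h compound pretreatment, then 24 h TRAIL exposure, 37 °C. System: PPC-1 human cancer cell line. Detection: ATP-based luminescence (ATPlite). Also added: TRAIL added after compound pretreatment. Dosing: compound at 1.25 to 5 µM final concentration.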

[1] = compound alone cytotoxicity, at 5 µM
[2] = compound plus TRAIL, at 1.25 µM

Question: For `CSc1nc(-c2ccc(C)cc2)nc(C(Cl)Cl)n1`, which cytotoxicity with TRAIL (at 5 µM) is on record?
Answer: The cytotoxicity with TRAIL was 100%.

Question: And the cytotoxicity without TRAIL [1]?
Answer: The cytotoxicity without TRAIL was 45%.

Question: What about the cytotoxicity without TRAIL (compound alone, at 1.25 µM) of the same compound?
Answer: Its cytotoxicity without TRAIL is 49%.

Question: What about the cytotoxicity without TRAIL (compound alone, at 2.5 µM) of the same compound?
Answer: The cytotoxicity without TRAIL was 48%.

Question: And the cytotoxicity with TRAIL [2]?
Answer: The cytotoxicity with TRAIL was 94%.

Question: What about the cytotoxicity with TRAIL (compound plus TRAIL, at 2.5 µM) of the same compound?
Answer: Its cytotoxicity with TRAIL is 100%.

Question: Which results are given for `CCSc1nc(-c2ccccc2)nc(C(Cl)Cl)n1`?
Answer: cytotoxicity with TRAIL (at 5 µM): 96%; cytotoxicity without TRAIL [1]: 41%; cytotoxicity without TRAIL (compound alone, at 1.25 µM): 18%; cytotoxicity without TRAIL (compound alone, at 2.5 µM): 26%; cytotoxicity with TRAIL [2]: 43%; cytotoxicity with TRAIL (compound plus TRAIL, at 2.5 µM): 61%

Question: Which results are given for `CSc1nc(-c2ccccc2)nc(C(Cl)Cl)n1`?
Answer: cytotoxicity with TRAIL (at 5 µM): 100%; cytotoxicity without TRAIL [1]: 56%; cytotoxicity without TRAIL (compound alone, at 1.25 µM): 52%; cytotoxicity without TRAIL (compound alone, at 2.5 µM): 56%; cytotoxicity with TRAIL [2]: 83%; cytotoxicity with TRAIL (compound plus TRAIL, at 2.5 µM): 96%
